We go through one compound from publication PMC4177010 (Cancer chemotherapy and pharmacology, 2014).

One data set has as its system caspase 3. The experiment in a line: rt-PCR mRNA levels in HL-60 cells. The class given is cell-based, human. The note with it: 20 nM 1,25(OH)2D3, 18 hours.
For another data set, the system named is HL-60 cells. Nature of the data set: Cell proliferation assay. In kind it is cell-based, human. The note with it: HL-60 treated with VDR siRNA; same concentrations as non-transfected cells.
Another data set has as its system Caco2 cells. Nature of the data set: Cell proliferation assay. The class given is cell-based, human. The note with it: 100 nM 1,25(OH)2D3, 5 days.
The subject of another data set is caspase 7. The experiment in a line: rt-PCR mRNA levels in HL-60 cells. In kind it is cell-based, human. The note with it: 20 nM 1,25(OH)2D3, 18 hours.
Another data set has as its system SKOV3 cells. Nature of the data set: Cell proliferation assay. The note with it: 100 nM 1,25(OH)2D3, 5 days. In kind it is cell-based, human.
The test system of another data set is NCoR. Nature of the data set: ChIP at the CYP24A1 promoter in HL-60 cells, NCoR antibody. The note with it: 20 nM 1,25(OH)2D3, 18 hours. In kind it is cell-based, human.
For the next data set, the system named is Survivin. Nature of the data set: Human apoptosis antibody array, HL-60 cells. In kind it is cell-based. The note with it: 1,25(OH)2D3 (20 nM), 18 hours. In a few lines: (§1)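 Lysates in kit lysis buffer went onto a blocked glass-chip array of 44 apoptosis capture antibodies spotted in duplicate, 18 h at 4 °C. Biotinylated detection antibodies and fluorescent streptavidin were each applied 2 h at room temperature. A fluorescence scan gave spot intensities.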

The test system of another data set is CYP3A4. Nature of the data set: rt-PCR mRNA levels in HL-60 cells. In kind it is cell-based, human. The note with it: 18 hours, 1,25(OH)2D3 (20 nM), PS121912 (3 µM) or a combination thereof.
The subject of a further data set is SRC2. Nature of the data set: ChIP at the CYP24A1 promoter in HL-60 cells, SRC2 antibody. The note with it: 20 nM 1,25(OH)2D3, 18 hours. The class given is cell-based, human.
A further data set has as its system IGF-II. The experiment in a line: Human apoptosis antibody array, HL-60 cells. In kind it is cell-based. The note with it: 1,25(OH)2D3 (20 nM), 18 hours. In a few lines: as §1
A further data set relates to HTRA. The experiment in a line: Human apoptosis antibody array, HL-60 cells. In kind it is cell-based. The note with it: 1,25(OH)2D3 (20 nM), 18 hours. A digest of the protocol:
as §1

Take `C=C1/C(=C\C=C2/CCC[C@]3(C)[C@@H]([C@H](C)CCCC(C)(C)O)CC[C@@H]23)C[C@@H](O)C[C@@H]1O` [1,25(OH)2D3, 1,25-dihydroxyvitamin D3]: in the data set on caspase 3, the “caspase 3 mRNA levels” value was “no change”. The “antiproliferation effect in VDR siRNA treated cells” value in the data set with HL-60 cells is recorded as “abolished”. For the same compound, the antiproliferative effect entry in the data set with Caco2 cells and with SKOV3 cells was “minor antiproliferative effect” throughout. In addition, the “caspase 7 mRNA levels” value with caspase 7 is given as “no change”. Also, the “interaction between VDR and NCoR at the CYP24A1 promoter” value in the data set on NCoR is listed as “reduced”. In addition, the Survivin protein level entry in the data set with Survivin is “reduced”. Besides, the “mRNA levels of CYP3A4” value with CYP3A4 was “not altered”. In the data set on SRC2, the “SRC2 recruitment at the CYP24A1 promoter” value was “recruitment of coactivator SRC2”. In the data set on IGF-II, the IGF-II protein level entry is recorded as “induced”. In addition, in the data set on HTRA, the HTRA protein level result is on record as “upregulated”.
